The source of these data is ChEMBL document CHEMBL4513216, “Probing the Open Global Health Chemical Diversity Library for Multistage-Active Starting Points for Next-Generation Antimalarials” (ACS Infect Dis, 2020).

The nature of the series: Toxicity liver stage against HepG2, at 10uM. The series is classed as cell-based. Further details: test concentration 10 uM, cell line HepG2-A16-CD81EGFP. The settings on record: human, HepG2-A16-CD81EGFP cells; read-out: INHIBITION
Summed up:
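Uninfected HepG2-A16-CD81EGFP cells, 3 × 10^3 per well, 1536-well, plated on prespotted compound at 10 μM final, parasite-free screening media added to match infected plates; puromycin 10 μM positive, DMSO 0.5% negative; run in parallel with 48 h PbLuc assay at 37 °C, 5% CO2; viability by CellTiter-Glo luminescence, normalized to controls.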

As to `Cc1c(C)n(CC(O)CN2CCCCCC2)c2c(Cl)cccc12` (stereo not drawn), the cytotoxicity at 10 µM is -21.9%.

Turning to `O=C(c1cnoc1)N1CCC[C@]2(C[C@@H](Oc3ccccn3)CO2)C1`, the cytotoxicity at 10 µM was -5.96%.

Regarding `CCc1nn(C)c(Cl)c1CN1CCCC(c2cc(O)nc(C)n2)C1` (stereo not drawn), the cytotoxicity at 10 µM was -2.37%.

`Cc1ccnc(N2CCCC(c3nncn3C3CC3)C2)n1` (stereo not drawn): the cytotoxicity at 10 µM was -5.45%.

Take `CC(=O)N1CCN(Cc2ccc(F)c(C(F)(F)F)c2)CC(O)C1` (stereo not drawn): the cytotoxicity at 10 µM was -6.87%.

Regarding `COc1ccc(CC(=O)N2CCN(C)c3ncccc3C2)cc1`, the cytotoxicity at 10 µM is -5.79%.

With `CNC(=O)c1n[nH]c2c1C(c1cccc3nsnc13)CC(=O)N2` (stereo not drawn), the cytotoxicity at 10 µM was -13%.

`Cc1ccc2c(c1)SCC(=O)N2Cc1noc(C2CC2)n1`: the cytotoxicity at 10 µM was 7.4%.

Take `CC(NC(=O)Cn1cccnc1=O)c1ccc(OC(F)(F)F)cc1` (stereo not drawn): the cytotoxicity at 10 µM came out at 1.66%.

On to `O=C([C@H]1CC[C@@H]2[C@@H](CCN2Cc2ccsc2)O1)N1CCOCC1`, for which the cytotoxicity at 10 µM was 1.3%.

As to `c1cc2c(cc1CN1C[C@@H]3COC[C@@H](N4CCCC4)[C@@H]3C1)OCO2`, the cytotoxicity at 10 µM stood at 4.62%.

Turning to `OC1CCN(c2ccccc2NCc2nc(-c3ccoc3)no2)CC1`, the cytotoxicity at 10 µM was 14.5%.

Turning to `COc1ccc2c(c1)CCCN2C(=O)CNCC1CN(C)CCO1` (stereo not drawn), the cytotoxicity at 10 µM came to 4.78%.

As to `Cn1ccnc1CN1CCC(CCC(=O)Nc2ccccc2Cl)CC1`, the cytotoxicity at 10 µM was -3.73%.

On to `CSCCCN1CCn2nc(CNC(C)=O)cc2C1`, for which the cytotoxicity at 10 µM is -13.6%.

On to `Cn1ccc2cc(C(=O)Nc3nc[nH]n3)ccc21`, for which the cytotoxicity at 10 µM is 1.69%.

With `CN1CCN(c2cc(CNC(=O)c3cccnc3O)ccn2)CC1`, the cytotoxicity at 10 µM is -5.42%.

As to `CN(Cc1csc(-c2cccs2)n1)C(=O)CN1CCOC1=O`, the cytotoxicity at 10 µM was -0.811%.

On to `COCCCN(Cc1cnc(-c2ccccn2)nc1)C1CCN(C)CC1`, for which the cytotoxicity at 10 µM is -0.988%.

For `Cc1ccccc1NC(=O)N1CC[C@@H]2CN(C)S(=O)(=O)[C@@H]2CC1`, the cytotoxicity at 10 µM is 4%.

For `Cc1n[nH]c2c1C(c1cc(F)cc(F)c1)SCC(=O)N2` (stereo not drawn), the cytotoxicity at 10 µM came out at 2.03%.

Regarding `O=C(CN1CCN(CCO)CC1)NC(C1CC1)C1CC1`, the cytotoxicity at 10 µM was -6.56%.

Regarding `Cn1ccnc1CN1CCC2(CC1)CN(c1cncnc1)C(=O)CO2`, the cytotoxicity at 10 µM is -69.2%.

As to `CCC(O)CN1CCN(C(=O)c2cccn2Cc2cccs2)CC1` (stereo not drawn), the cytotoxicity at 10 µM was -5.74%.

As for `CCn1cnnc1C1CCN(C(=O)CCCOc2ccccc2)CC1`, the cytotoxicity at 10 µM turned out to be 0.927%.

For `c1cnc(NCc2ncn3c2CN(Cc2cccnc2)CCC3)nc1`, the cytotoxicity at 10 µM was -8.81%.

Consider `Cc1ccc(-n2nnc(C(=O)NS(C)(=O)=O)c2C2CC2)cc1`, for which the cytotoxicity at 10 µM is -13.9%.

As to `N#Cc1ccc(NCCS(=O)(=O)N2CCc3ccccc32)nc1`, the cytotoxicity at 10 µM was -8.69%.

For `CCc1nc2ccccc2c(=O)n1CC1(O)CCN(S(C)(=O)=O)CC1`, the cytotoxicity at 10 µM was -3.5%.

For the compound `COc1ccc(C)cc1C(=O)NC(CC(=O)O)c1cccs1` (stereo not drawn), the cytotoxicity at 10 µM is -16.3%.

`COCc1ccccc1NC(=O)c1ccoc1`: the cytotoxicity at 10 µM is -2.17%.

In the case of `Cc1nc(CNC2CCCN(c3cccnn3)C2)no1` (stereo not drawn), the cytotoxicity at 10 µM was -5.55%.

As to `CCc1nc(C(=O)N2CCN(C)CC2)nn1-c1ccccc1Cl`, the cytotoxicity at 10 µM came out at 2.1%.

For `O=S(=O)(c1ccc(F)cc1)n1cc(Cl)cn1`, the cytotoxicity at 10 µM is 0.0667%.

Turning to `Clc1snnc1CN1CCN(c2nccs2)CC1`, the cytotoxicity at 10 µM is -43.9%.

As for `CN1CCc2[nH]nc(C(=O)N3CCCC4(CN(C)C(=O)O4)C3)c2C1` (stereo not drawn), the cytotoxicity at 10 µM was -53.6%.

As to `COc1cc(C)c(NC(=O)CCn2cccc2)cc1OC`, the cytotoxicity at 10 µM was determined as 1.61%.

Consider `Cn1ncc(C(=O)N2CCOCC2)c1Cl`, for which the cytotoxicity at 10 µM is 8.93%.

For the compound `CCCn1nc(C)c(CNC(=O)c2snnc2C)c1C`, the cytotoxicity at 10 µM was -15.5%.

`NC(=O)C1CCN(C(=O)c2cccc(OCc3cscn3)c2)CC1`: the cytotoxicity at 10 µM was -15.5%.

For the compound `Cc1nn(-c2ccccc2)cc1C(=O)N1CCCC(n2cccn2)C1` (stereo not drawn), the cytotoxicity at 10 µM was 1.3%.

As to `CN(Cc1cccnc1)[C@@H]1CN(C(=O)NC2CC2)[C@@H]2CCCO[C@H]12`, the cytotoxicity at 10 µM came to 2.75%.

As for `N#Cc1cc2c(=O)n(CC(O)C(F)(F)F)ccc2[nH]c1=O` (stereo not drawn), the cytotoxicity at 10 µM is -1.99%.

As for `Cc1ccnc(N2CCC(=O)N(Cc3ccc(F)cc3)C(C(C)C)C2)n1` (stereo not drawn), the cytotoxicity at 10 µM turned out to be 0.538%.

As for `CC(CCc1ncnn1Cc1cccc(Cl)c1)N1CCCC1` (stereo not drawn), the cytotoxicity at 10 µM is -3.03%.

On to `Cn1ccnc1CN1CC2(CCN(Cc3ccncc3)C2)C1`, for which the cytotoxicity at 10 µM was -5.76%.

For `CCCN(Cc1cccnc1)C(=O)C1CCN(Cc2ccco2)CC1`, the cytotoxicity at 10 µM came out at 0.376%.

Regarding `Cc1nccc(N2C[C@@H](CN3CCCC3)[C@@H](CO)C2)n1`, the cytotoxicity at 10 µM was -3%.

`Cc1nnc(NC(=O)NCc2ccc(F)cc2)s1`: the cytotoxicity at 10 µM is -26%.

Regarding `Cc1cc(CN(C)C(=O)C(c2ccccc2C)N(C)C)on1` (stereo not drawn), the cytotoxicity at 10 µM stood at 3.65%.

Consider `Cc1ccccc1N1CCCN(C(=O)c2nn(C)cc2Cl)CC1`, for which the cytotoxicity at 10 µM is -4.78%.

Take `Cc1ccsc1CNCCCOc1ccccn1`: the cytotoxicity at 10 µM was -0.575%.

Consider `COc1c(CNCCC(=O)Nc2cccc(C)n2)c(C)nn1C`, for which the cytotoxicity at 10 µM was found to be 12.6%.

`CC(=O)NC1CCN(c2c(C#N)cnc3c(C)cc(F)cc23)CC1`: the cytotoxicity at 10 µM turned out to be 7.72%.

As to `Cn1ccc(NCc2cc3cc(F)ccc3o2)n1`, the cytotoxicity at 10 µM was -12.4%.

For the compound `O=C(COCc1ccccc1Cl)N1CCN(c2cnccn2)CC1`, the cytotoxicity at 10 µM was found to be 7.57%.

`Cc1cccc(CN2Cc3[nH]nc(COCc4nccs4)c3C2)n1`: the cytotoxicity at 10 µM was -7.12%.

Take `O=C(CC1CCN(c2cccnn2)CC1)NC1CCOCC1`: the cytotoxicity at 10 µM is 0.671%.

With `O=C(NCc1ccccn1)[C@]12COC[C@H]1CN(C1CCC1)C2`, the cytotoxicity at 10 µM is -6.82%.

Consider `OCCNC1CSCCc2ccccc21` (stereo not drawn), for which the cytotoxicity at 10 µM is -1.44%.

With `COc1ccc(-n2ccc(C(=O)N3CCN(C)CC3C)n2)cc1` (stereo not drawn), the cytotoxicity at 10 µM is -11.2%.

On to `O=C([C@H]1C[C@H]2OCC[C@H]2N(Cc2cccnc2)C1)N1CCCO1`, for which the cytotoxicity at 10 µM is -2.83%.

With `Brc1cnc(NCCCOC2CCOCC2)nc1`, the cytotoxicity at 10 µM was -5.2%.

Consider `COc1ccc(-n2nc(C)c(C(C)=O)c2C)cc1CO`, for which the cytotoxicity at 10 µM was found to be 11.2%.

On to `O=C(c1cccnc1O)N1CCC2(CCCO2)CC1`, for which the cytotoxicity at 10 µM worked out at 7.28%.

On to `COCC[C@]1(O)CCN(C(=O)c2cnn(C)c2)C[C@H]1C`, for which the cytotoxicity at 10 µM was found to be 2.59%.

Turning to `COCCNC(=O)c1ccc2c(=O)n3c(nc2c1)CCCC3`, the cytotoxicity at 10 µM was 10%.

`O=C1NC2(CCc3ccccc31)CCN(C(=O)c1ccncc1)C2` (stereo not drawn): the cytotoxicity at 10 µM was 0.84%.

For the compound `Cc1nn(CC(C)C)c(N(C)C)c1CNCCC(=O)NC(C)C`, the cytotoxicity at 10 µM amounted to 7.45%.

Consider `CC(C)n1cc2cc(NC(=O)CCS(C)(=O)=O)ccc2n1`, for which the cytotoxicity at 10 µM is -141%.

On to `COCCN1C(=O)CCC12CCCN(Cc1ccccc1F)C2` (stereo not drawn), for which the cytotoxicity at 10 µM was 3.64%.

With `COc1ccc(-c2c[nH]c(C3CC(=O)N(CC(C)C)C3)n2)cc1` (stereo not drawn), the cytotoxicity at 10 µM came to 5.35%.

On to `COc1ccc2c(c1)OCC(CNC(=O)NC(C)(C)C)C2` (stereo not drawn), for which the cytotoxicity at 10 µM was -8.54%.

With `CSc1nccc(N2CCC(=O)N(CC3CC3)C(C(C)C)C2)n1` (stereo not drawn), the cytotoxicity at 10 µM is -2.02%.

For `O=C(CC1CC1)N1CCC(O)(CN2CCN(c3ccccc3)CC2)C1` (stereo not drawn), the cytotoxicity at 10 µM was -11.2%.

On to `NCc1cn(CC2CCCN(C(=O)CC3=CCCCC3)C2)nn1` (stereo not drawn), for which the cytotoxicity at 10 µM was 1.46%.

Regarding `Cc1nccn1C1CCCN(C(=O)c2ccc3c(c2)CCC3)C1` (stereo not drawn), the cytotoxicity at 10 µM is -13.8%.

As for `CCOc1ccc(C#N)cc1NC(=O)N1CCC(n2cncn2)CC1`, the cytotoxicity at 10 µM amounted to 20.3%.

As for `Cc1cccc(N2CCN(CCS(=O)(=O)c3ccc(Br)cc3)CC2)c1C`, the cytotoxicity at 10 µM came out at 21.9%.

Turning to `CCN(Cc1ccncc1)C(=O)c1cn(CCC2CCCCC2)nn1`, the cytotoxicity at 10 µM worked out at 10.5%.

On to `Cn1ncc2c1CCCN(C(=O)C1CCCC1)C2`, for which the cytotoxicity at 10 µM is 4.13%.

`Cc1ccc(-c2cn[nH]c2C2CCCN(c3cc(N)ncn3)C2)cc1` (stereo not drawn): the cytotoxicity at 10 µM turned out to be 55.4%.

As to `C/C=C(\C)CN1CCC2(CCC(=O)N2OCc2ccccc2F)CC1`, the cytotoxicity at 10 µM turned out to be 5.24%.

Regarding `Cc1noc(C)c1CN1C[C@H](OCC(=O)N(C)C)[C@H]2COC[C@H]21`, the cytotoxicity at 10 µM came out at 7.61%.

For the compound `Cc1c(-c2n[nH]c3c2CN(CC2CCOC2)CC3)cccc1C(F)(F)F` (stereo not drawn), the cytotoxicity at 10 µM was -43.2%.

For `CNc1nc(CNC(=O)Nc2cccc(C(C)OC)c2)cs1` (stereo not drawn), the cytotoxicity at 10 µM was -13.3%.

For the compound `CN1CCCC(C(=O)N2CCC(Oc3ncccn3)CC2)C1` (stereo not drawn), the cytotoxicity at 10 µM is -5.2%.

Take `CN1CC(=O)N(c2ccsc2)CC12CCN(C(=O)c1ccc[nH]1)C2` (stereo not drawn): the cytotoxicity at 10 µM is -71.8%.

On to `Cc1ncc2c(n1)CN(Cc1nc(-c3cccs3)no1)CC2`, for which the cytotoxicity at 10 µM was -9.8%.

As for `COCCOc1ccccc1C(=O)N1CCCCC1c1nccs1` (stereo not drawn), the cytotoxicity at 10 µM was found to be 0.642%.

On to `NCc1cnn(-c2ccccc2C(=O)NCCc2ccncc2)c1`, for which the cytotoxicity at 10 µM was found to be 0.664%.

Regarding `Cc1c(CCC(=O)N2CCOC(c3cnccn3)C2)cnn1C` (stereo not drawn), the cytotoxicity at 10 µM was -1.87%.

With `Cc1ccc(C(=O)NCCCNS(C)(=O)=O)cc1-n1cccc1`, the cytotoxicity at 10 µM was -10%.

Consider `CN(Cc1cccnc1)C(=O)NC1CCN(Cc2ccccn2)CC1`, for which the cytotoxicity at 10 µM is -18.2%.

Regarding `O=C(NCCNc1ccc(C(F)(F)F)cn1)c1ccc(Br)cc1`, the cytotoxicity at 10 µM was -6.28%.

`O=C(Nc1ccc(-c2csnn2)cc1)NC(CCO)C1CC1` (stereo not drawn): the cytotoxicity at 10 µM is 15.6%.

As to `CN1CCN(C2CCN(CCOc3ccc(Cl)cc3)CC2)C1=O`, the cytotoxicity at 10 µM was -5.36%.

For the compound `CC(Nc1ccc(Oc2cccc(C#N)c2)cc1)C(=O)NC1CC1` (stereo not drawn), the cytotoxicity at 10 µM turned out to be 6.91%.
